{"source": "ChEMBL document CHEMBL2331185", "about": "“Structures and cytotoxic evaluation of new and known acyclic Ene-Ynes from an American Samoa Petrosia sp. Sponge” (J Nat Prod, 2013)", "key": {"[1]": {"assay": "Cytotoxicity against human H522-T1 cells after 96 hrs by CellTiter-Glo luminescent assay", "type": "functional, cell-based", "details": "H522-T1, 96 h", "in_short": "(§1)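 Tumour cells grown in 96-well plates without or with continuous test compound for 96 h. Growth measured by CellTiter-Glo luminescence. IC50 is the concentration inhibiting growth by 50% relative to untreated cells. Two separate replicate experiments.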"}, "[2]": {"assay": "Cytotoxicity against human H460 cells after 96 hrs by CellTiter-Glo luminescent assay", "type": "functional, cell-based", "details": "NCI-H460, 96 h", "in_short": "as §1"}, "[3]": {"system": "A2058", "assay": "Cytotoxicity against human A2058 cells after 96 hrs by CellTiter-Glo luminescent assay", "type": "functional, cell-based", "details": "A2058, 96 h", "in_short": "as §1"}, "[4]": {"system": "IMR-90", "assay": "Cytotoxicity against human IMR90 cells after 96 hrs by CellTiter-Glo luminescent assay", "type": "cell-based", "details": "IMR-90, 96 h", "in_short": "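Fibroblasts grown 4 days to confluency in MEM with 10% FBS, L-glutamine and penicillin/streptomycin. After washing, cells were held 3 more days in MEM with 0.1% FBS to reach quiescence. Compound added, then incubation 96 h at 37°C. Viability measured as cellular ATP by CellTiter-Glo.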"}, "[5]": {"system": "A2058", "assay": "Selectivity index, ratio of IC50 for human IMR90 cells to IC50 for human A2058 cells", "type": "functional", "in_short": "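SI calculated from the relative IC50 response of quiescent IMR-90 fibroblasts versus A2058 melanoma cells. IMR-90 IC50 comes from the 96 h low-serum quiescent assay; A2058 IC50 comes from the 96 h continuous-exposure proliferating assay. Both read by CellTiter-Glo.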"}}}
{"smiles": "C#CC(O)/C=C/CCCCCCCCCC(O)CCCCCCCCCCCC(O)C#CC#CCO", "note": "(stereo not drawn)", "values": [{"measurement": "IC50", "setting": "[1]", "value": 1200, "unit": "nM"}, {"measurement": "IC50", "setting": "[2]", "value": 800, "unit": "nM"}, {"measurement": "IC50", "setting": "[3]", "value": 800, "unit": "nM"}]}
{"smiles": "C#CC(O)/C=C/CCCCCCCCCCCC#CCCCCCCCCCCCC(O)C#CC#CCO", "note": "(stereo not drawn)", "values": [{"measurement": "IC50", "setting": "[1]", "value": 2700, "unit": "nM"}, {"measurement": "IC50", "setting": "[4]", "value": 1600, "unit": "nM"}, {"measurement": "Ratio IC50", "setting": "[5]", "value": 1.2}, {"measurement": "IC50", "setting": "[2]", "value": 1200, "unit": "nM"}, {"measurement": "IC50", "setting": "[3]", "value": 1300, "unit": "nM"}]}
{"smiles": "C#C[C@H](O)/C=C/CCCCCCCCCC#CCCCCCCCCCCCC/C=C\\C#CC(=O)O", "values": [{"measurement": "IC50", "setting": "[1]", "value": 8400, "unit": "nM"}, {"measurement": "IC50", "setting": "[4]", "value": 400, "unit": "nM"}, {"measurement": "Ratio IC50", "setting": "[5]", "value": 0.1}, {"measurement": "IC50", "setting": "[2]", "value": 7300, "unit": "nM"}, {"measurement": "IC50", "setting": "[3]", "value": 6400, "unit": "nM"}]}
{"smiles": "C#CC(O)/C=C/CCCCCCCCC/C=C\\CCCCCCCCCCCC(O)C#CC#CCO", "note": "(stereo not drawn)", "values": [{"measurement": "IC50", "setting": "[1]", "value": 800, "unit": "nM"}, {"measurement": "IC50", "setting": "[4]", "value": 400, "unit": "nM"}, {"measurement": "Ratio IC50", "setting": "[5]", "value": 1}, {"measurement": "IC50", "setting": "[2]", "value": 400, "unit": "nM"}, {"measurement": "IC50", "setting": "[3]", "value": 400, "unit": "nM"}]}
{"smiles": "C#C[C@H](O)/C=C/CCCCCCCCCCC/C=C/C(O)CCCCCCCCC/C=C\\C#CC(=O)O", "note": "(stereo partly drawn)", "values": [{"measurement": "IC50", "setting": "[1]", "value": "> 10000", "unit": "nM"}, {"measurement": "IC50", "setting": "[4]", "value": 200, "unit": "nM"}, {"measurement": "Ratio IC50", "setting": "[5]", "value": 0}, {"measurement": "IC50", "setting": "[2]", "value": "> 10000", "unit": "nM"}, {"measurement": "IC50", "setting": "[3]", "value": 8100, "unit": "nM"}]}
{"smiles": "C#CC(O)/C=C/CCCCCCCC#C/C=C\\CCCCCCCCCCCC(O)C#CC#CCO", "note": "(stereo not drawn)", "values": [{"measurement": "IC50", "setting": "[1]", "value": 600, "unit": "nM"}, {"measurement": "IC50", "setting": "[4]", "value": 300, "unit": "nM"}, {"measurement": "Ratio IC50", "setting": "[5]", "value": 0.8}, {"measurement": "IC50", "setting": "[2]", "value": 1000, "unit": "nM"}, {"measurement": "IC50", "setting": "[3]", "value": 400, "unit": "nM"}]}
{"smiles": "C#C[C@H](O)/C=C/CCCCCCCC#C/C=C\\CCCCCCCCCCCC/C=C\\C#CC(=O)O", "values": [{"measurement": "IC50", "setting": "[1]", "value": 4600, "unit": "nM"}, {"measurement": "IC50", "setting": "[4]", "value": 300, "unit": "nM"}, {"measurement": "Ratio IC50", "setting": "[5]", "value": 0.1}, {"measurement": "IC50", "setting": "[2]", "value": 3100, "unit": "nM"}, {"measurement": "IC50", "setting": "[3]", "value": 3800, "unit": "nM"}]}
{"smiles": "C#CC(O)/C=C/CCCCCCCC#C/C=C\\CCCCCCCCCCCCCC(O)C#CC#CCO", "note": "(stereo not drawn)", "values": [{"measurement": "IC50", "setting": "[1]", "value": 1100, "unit": "nM"}, {"measurement": "IC50", "setting": "[4]", "value": 500, "unit": "nM"}, {"measurement": "Ratio IC50", "setting": "[5]", "value": 0.6}, {"measurement": "IC50", "setting": "[2]", "value": 700, "unit": "nM"}, {"measurement": "IC50", "setting": "[3]", "value": 800, "unit": "nM"}]}
{"smiles": "CC[C@]1(O)C[C@@H]2CN(CCc3c([nH]c4ccccc34)[C@@](C(=O)OC)(c3cc4c(cc3OC)N(C)[C@H]3[C@@](O)(C(=O)OC)[C@H](OC(C)=O)[C@]5(CC)C=CCN6CC[C@]43[C@@H]65)C2)C1", "note": "[VINBLASTINE]", "values": [{"measurement": "IC50", "setting": "[1]", "value": 9, "unit": "nM"}, {"measurement": "IC50", "setting": "[4]", "value": "> 1000", "unit": "nM"}, {"measurement": "Ratio IC50", "setting": "[5]", "value": ">250"}, {"measurement": "IC50", "setting": "[2]", "value": 2, "unit": "nM"}, {"measurement": "IC50", "setting": "[3]", "value": 4, "unit": "nM"}]}
